Reference: ChEMBL document CHEMBL1146843, “Synthesis and properties of benzo[a]phenoxazinium chalcogen analogues as novel broad-spectrum antimicrobial photosensitizers” (J Med Chem, 2006)
One block for each molecule: values may come before it.

What was measured:
[1] = tested on: Enterococcus faecalis; test: Photodynamic inactivation of Enterococcus faecalis ATCC 29212 at the fluence of 64 J/cm2 light at 2 uM after 10 mins; assay type: functional
Method in brief: (§1)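 Exponential cultures were used: bacteria about 10^8 cells/mL in BHI, Candida in YM. Cells were dark-incubated with dye for 10 min at room temperature, then washed and resuspended in PBS without Ca2+/Mg2+. Illumination used 30-nm band-pass red light (630, 652 or 660 ± 15 nm per dye) at 60–100 mW/cm2 and room temperature. Ten-fold serial dilutions were plated on BHI agar at 37 °C overnight. CFU survival was expressed relative to untreated cells, in triplicate.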

[2] = tested on: Escherichia coli; test: Photodynamic inactivation of Escherichia coli ATCC 25922 at the fluence of 64 J/cm2 light at 5 uM after 10 mins; assay type: functional; method in brief: as §1
[3] = tested on: Candida albicans; test: Photodynamic inactivation of Candida albicans ATCC 18804 at the fluence of 64 J/cm2 light at 20 uM after 10 mins; assay type: functional; method in brief: as §1
[4] = tested on: Escherichia coli; test: Cellular uptake in Escherichia coli ATCC 25922 at 5 uM after 10 mins; assay type: functional, organism-based
Method in brief: (§2)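 Exponential-phase cells (bacteria in BHI, yeast in YM, 37 °C, 150 rpm) were incubated with dye in the dark for 10 min at room temperature. Centrifugation at 1550g for 6 min removed unbound dye, and pellets were resuspended in PBS without Ca2+/Mg2+. Pellets were dissolved in 10% SDS for ≥24 h. Fluorescence peak height was read at the dye-specific excitation and emission, against SDS calibration curves. Means of three experiments.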

[5] = Partition coefficient, log P at pH 7.4; assay type: physicochemical; details: octanol/water
[6] = tested on: Enterococcus faecalis; test: Photodynamic inactivation of Enterococcus faecalis ATCC 29212 at the fluence of 8 J/cm2 light at 2 uM after 10 mins; assay type: functional; method in brief: as §1
[7] = tested on: Escherichia coli; test: Photodynamic inactivation of Escherichia coli ATCC 25922 at the fluence of 32 J/cm2 light at 5 uM after 10 mins; assay type: functional; method in brief: as §1
[8] = tested on: Candida albicans; test: Photodynamic inactivation of Candida albicans ATCC 18804 at the fluence of 4 J/cm2 light at 20 uM after 10 mins; assay type: functional; method in brief: as §1
[9] = tested on: Enterococcus faecalis; test: Cellular uptake in Enterococcus faecalis ATCC 29212 at 2 uM after 10 mins; assay type: functional, organism-based; method in brief: as §2
[10] = tested on: Enterococcus faecalis; test: Photodynamic inactivation of Enterococcus faecalis ATCC 29212 at the fluence of 80 J/cm2 light at 2 uM after 10 mins; assay type: functional; method in brief: as §1
[11] = tested on: Escherichia coli; test: Photodynamic inactivation of Escherichia coli ATCC 25922 at the fluence of 80 J/cm2 light at 5 uM after 10 mins; assay type: functional; method in brief: as §1
[12] = tested on: Candida albicans; test: Photodynamic inactivation of Candida albicans ATCC 18804 at the fluence of 80 J/cm2 light at 20 uM after 10 mins; assay type: functional; method in brief: as §1
[13] = tested on: Candida albicans; test: Cellular uptake in Candida albicans ATCC 18804 at 20 uM after 10 mins; assay type: functional, organism-based; method in brief: as §2

- logD [5]: 2.76
SMILES: CC/N=c1/cc2sc3cc(N(CC)CC)ccc3nc-2c2ccccc12.Cl
- Activity [1]: >99.9%
- Activity [2]: >99%
- Activity [3]: >98%
- Drug uptake [4]: 75%

SMILES: CC/N=c1/cc2[se]c3cc(N(CC)CC)ccc3nc-2c2ccccc12.Cl
- Activity [6]: >99.999%
- Activity [7]: >100%
- Activity [8]: > 99%
- Drug uptake [9]: 75%
- logD [5]: 2.08

- logD [5]: 2.69
SMILES: CC/N=c1/cc2oc3cc(N(CC)CC)ccc3nc-2c2ccccc12.Cl
- Activity [10]: 95%
- Activity [11]: 90%
- Activity [12]: >97%
- Drug uptake [13]: 75%
